Measurements taken from ChEMBL document CHEMBL3627646, “Synthesis and biological activity of amino acid derivatives of avarone and its model compound” (Bioorg Med Chem, 2015).
In brackets after ≈: the same amount, converted by molar mass. Activity calls are given as the source filed them. The calls are words filed in the database; no cut-off is given here.

Tests used:
HeLa = assay: Cytotoxicity against human HeLa cells assessed as cell survival after 72 hrs by MTT assay; type: functional, cell-based
How it was run: (§1)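 Cells seeded (HeLa 2000, MDA-MB-453 3000, others 5000 per well), treated 24 h later (K562 after 2 h). Five double-diluted final concentrations, 200–12.5 μM, from 10 mM DMSO stocks, in RPMI-1640 with 10% FBS, pH 7.2, 72 h. MTT 4 h at 37 °C, SDS added, A570 read next day. Survival relative to medium control; IC50 from survival curves; triplicate; cisplatin positive control.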

A549 = assay: Cytotoxicity against human A549 cells assessed as cell survival after 72 hrs by MTT assay; type: functional, cell-based; details: A549, 72 h; how it was run: as §1
[1] = Cytotoxicity against human Fem-X cells assessed as cell survival after 72 hrs by MTT assay; type: functional, cell-based; how it was run: as §1
K562 = assay: Cytotoxicity against human K562 cells assessed as cell survival after 72 hrs by MTT assay; type: functional, cell-based; details: K562, 72 h; how it was run: as §1
MDA-MB-453 = assay: Cytotoxicity against human MDA-MB-453 cells assessed as cell survival after 72 hrs by MTT assay; type: functional, cell-based; details: MDA-MB-453, 72 h; how it was run: as §1
MRC5 = assay: Cytotoxicity against human MRC5 cells assessed as cell survival after 72 hrs by MTT assay; type: cell-based; details: MRC5, 72 h; how it was run: as §1
Staphylococcus aureus = assay: Antibacterial activity against Staphylococcus aureus ATCC 6538 after 24 hrs by microbroth double dilution method; type: functional; details: ATCC 6538, 24 h
How it was run: (§2)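 Microbroth double dilution in Mueller Hinton broth; compound stock 10 mg/mL in DMSO serially halved across rows. Wells inoculated with 10 μL culture at 10^6 cells/mL, incubated 37 °C for 24 h. Amikacin row as positive control, DMSO row as negative control. MIC taken as lowest concentration inhibiting bacterial growth.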

Kocuria rhizophila = assay: Antibacterial activity against Kocuria rhizophila ATCC 9341 after 24 hrs by microbroth double dilution method; type: functional; details: ATCC 9341, 24 h; how it was run: as §2
Bacillus subtilis = assay: Antibacterial activity against Bacillus subtilis ATCC 6633 after 24 hrs by microbroth double dilution method; type: functional; details: ATCC 6633, 24 h; how it was run: as §2
Micrococcus luteus = assay: Antibacterial activity against Micrococcus luteus ATCC 4698 after 24 hrs by microbroth double dilution method; type: functional; details: ATCC 4698, 24 h; how it was run: as §2
Micrococcus flavus = assay: Antibacterial activity against Micrococcus flavus ATCC 10240 after 24 hrs by microbroth double dilution method; type: functional; details: ATCC 10240, 24 h; how it was run: as §2
Clostridium sporogenes = assay: Antibacterial activity against Clostridium sporogenes ATCC 19404 after 24 hrs by microbroth double dilution method; type: functional; details: ATCC 19404, 24 h; how it was run: as §2
Escherichia coli = assay: Antibacterial activity against Escherichia coli ATCC 25922 after 24 hrs by microbroth double dilution method; type: functional; details: ATCC 25922, 24 h; how it was run: as §2
Proteus hauseri = assay: Antibacterial activity against Proteus hauseri ATCC 13315 after 24 hrs by microbroth double dilution method; type: functional; details: ATCC 13315, 24 h; how it was run: as §2
Salmonella enterica = assay: Antibacterial activity against Salmonella enterica ATCC 13076 after 24 hrs by microbroth double dilution method; type: functional; details: ATCC 13076, 24 h; how it was run: as §2
Pseudomonas aeruginosa = assay: Antibacterial activity against Pseudomonas aeruginosa ATCC 9027 after 24 hrs by microbroth double dilution method; type: functional; details: ATCC 9027, 24 h; how it was run: as §2
Candida albicans = assay: Antifungal activity against Candida albicans ATCC 10231 after 24 hrs by microbroth double dilution method; type: functional
Saccharomyces cerevisiae = assay: Antifungal activity against Saccharomyces cerevisiae ATCC 9763 after 24 hrs by microbroth double dilution method; type: functional
Aspergillus brasiliensis = assay: Antifungal activity against Aspergillus brasiliensis ATCC 16404 after 24 hrs by microbroth double dilution method; type: functional
Artemia salina = assay: Cytotoxicity in Brine shrimp assessed as nauplii mortality after 24 hrs; type: organism-based; details: in vivo
How it was run: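 Artemia salina eggs hatched in aerated tap water with dried yeast at 18–20 °C under illumination for 48 h, and freshly hatched nauplii were used. Compounds in DMSO (0.01–1 mg) were added to 950 µL artificial seawater containing 10–20 nauplii, with 5% final DMSO. After 24 h under illumination at room temperature, dead and surviving nauplii were counted and statistically analysed.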

Compound | IC50 (HeLa) [µM] | IC50 (A549) [µM] | IC50 [1] [µM] | IC50 (K562) [µM] | IC50 (MDA-MB-453) [µM] | IC50 (MRC5) [µM] | MIC (Staphylococcus aureus) [µM] | MIC (Kocuria rhizophila) [µM] | MIC (Bacillus subtilis) [µM] | MIC (Micrococcus luteus) [µM] | MIC (Micrococcus flavus) [µM] | MIC (Clostridium sporogenes) [µM] | MIC (Escherichia coli) [µM] | MIC (Proteus hauseri) [µM] | MIC (Salmonella enterica) [µM] | MIC (Pseudomonas aeruginosa) [µM] | MIC (Candida albicans; ATCC 10231, 24 h) [µM] | MIC (Saccharomyces cerevisiae; ATCC 9763, 24 h) [µM] | MIC (Aspergillus brasiliensis; ATCC 16404, 24 h) [µM] | LC50 (Artemia salina) [ppm] | also measured
CC(C)(C)C1=CC(=O)C(N2CCC[C@H]2C(=O)O)=CC1=O | 44.9 | 186 | 87.3 | 49.2 | 67.2 | > 200 | 567 (≈ 157 µg/mL) | 2260 (≈ 626 µg/mL) | 1130 (≈ 313 µg/mL) | 567 (≈ 157 µg/mL) | 2260 (≈ 626 µg/mL) | 2260 (≈ 626 µg/mL) | 567 (≈ 157 µg/mL) | 2260 (≈ 626 µg/mL) | 2260 (≈ 626 µg/mL) | 2260 (≈ 626 µg/mL) | 567 (≈ 157 µg/mL) | 567 (≈ 157 µg/mL) | 2260 (≈ 626 µg/mL) | 883.4 | 
NCC[C@H](O)C(=O)N[C@@H]1C[C@H](N)[C@@H](O[C@H]2O[C@H](CN)[C@@H](O)[C@H](O)[C@H]2O)[C@H](O)[C@H]1O[C@H]1O[C@H](CO)[C@@H](O)[C@H](N)[C@H]1O [AMIKACIN] |  |  |  |  |  |  | 18.8 (≈ 11 µg/mL) | 3.42 (≈ 2 µg/mL) | 71.7 (≈ 42 µg/mL) | 13.7 (≈ 7.99 µg/mL) | 3.42 (≈ 2 µg/mL) | 25.6 (≈ 15 µg/mL) | 8.54 (≈ 5 µg/mL) | 11.9 (≈ 7 µg/mL) | 13.7 (≈ 8 µg/mL) | 85.4 (≈ 50 µg/mL) |  |  |  |  | 
NYSTATIN |  |  |  |  |  |  |  |  |  |  |  |  |  |  |  |  |  |  |  |  | MIC (Candida albicans): 2700 µM; MIC (Saccharomyces cerevisiae): 1350 µM; MIC (Aspergillus brasiliensis): 1350 µM
CC1=CCC[C@H]2[C@](C)(CC3=CC(=O)C=C(N[C@@H](C)C(=O)O)C3=O)[C@@H](C)CC[C@]12C | 11.7 | 54.3 | 10.3 | 15.8 | 14.7 | 157 | 49.1 (≈ 19.6 µg/mL) | 1570 (≈ 626 µg/mL) | 195 (≈ 78.1 µg/mL) | 97.7 (≈ 39.1 µg/mL) | 195 (≈ 78.1 µg/mL) | 195 (≈ 77.9 µg/mL) | 49.1 (≈ 19.6 µg/mL) | 393 (≈ 157 µg/mL) | 195 (≈ 78.1 µg/mL) | 195 (≈ 78.1 µg/mL) | 6.13 (≈ 2.45 µg/mL) | 195 (≈ 77.9 µg/mL) | 1560 (≈ 624 µg/mL) | 129.4 | 
CC1=CCC[C@H]2[C@](C)(CC3=CC(=O)C=CC3=O)[C@@H](C)CC[C@]12C [AVARONE] | 18.1 | 30 | 40.3 | 17.1 | 16.7 | > 200 | 40.1 (≈ 12.5 µg/mL) | 20 (≈ 6.26 µg/mL) | 80.1 (≈ 25 µg/mL) | 2000 (≈ 625 µg/mL) | 20 (≈ 6.26 µg/mL) | 20 (≈ 6.26 µg/mL) | 441 (≈ 138 µg/mL) | 27.6 (≈ 8.61 µg/mL) | 55.1 (≈ 17.2 µg/mL) | 13.8 (≈ 4.31 µg/mL) |  |  |  | 170 | MIC (Candida albicans): inactive; MIC (Saccharomyces cerevisiae): inactive; MIC (Aspergillus brasiliensis): inactive
CC(C)(C)C1=CC(=O)C=C(N[C@@H](Cc2c[nH]c3ccccc23)C(=O)O)C1=O | 106 | 198 | 34.7 | 25 | 120 | > 200 | 855 (≈ 313 µg/mL) | 1710 (≈ 626 µg/mL) | 1710 (≈ 626 µg/mL) | 1710 (≈ 626 µg/mL) | 1710 (≈ 626 µg/mL) | 1710 (≈ 626 µg/mL) | 1710 (≈ 626 µg/mL) | 1710 (≈ 626 µg/mL) | 1710 (≈ 626 µg/mL) | 1710 (≈ 626 µg/mL) | 213 (≈ 78.1 µg/mL) | 213 (≈ 78.1 µg/mL) | 1410 (≈ 516 µg/mL) |  | 
CC1=CCC[C@H]2[C@](C)(CC3=CC(=O)C=C(N[C@@H](Cc4c[nH]c5ccccc45)C(=O)O)C3=O)[C@@H](C)CC[C@]12C | 16.2 | 39.6 | 14.8 | 16.1 | 22.9 | 157 | 19.1 (≈ 9.81 µg/mL) | 305 (≈ 157 µg/mL) | 37.9 (≈ 19.5 µg/mL) | 19.1 (≈ 9.81 µg/mL) | 37.9 (≈ 19.5 µg/mL) | 37.9 (≈ 19.5 µg/mL) | 19.1 (≈ 9.81 µg/mL) | 37.9 (≈ 19.5 µg/mL) | 19.1 (≈ 9.81 µg/mL) | 37.9 (≈ 19.5 µg/mL) | 305 (≈ 157 µg/mL) | < 2.39 | 1220 (≈ 626 µg/mL) |  | 
